Experimental data from paper PMC9136965 (ACS Central Science, 2022).
Values after ≈ are worked out from the molar mass of the structure shown. Read-outs that look alike come from different tables or passages of the source.

Columns and labels:
B. subtilis 168 = experiment: Cell lytic assay; format: cell-based, Bacillus subtilis; conditions: B. subtilis 168, LB, 4× MIC, OD600 at 37 °C, n = 3, Figure 5B
Procedure, shortened: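 B. subtilis 168 cultures exposed to test compounds or reference antibiotics to tell lysis from growth arrest. Triplicate experiments (n = 3); values plotted as means with standard deviation (s.d.).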

B. subtilis 168 cells = experiment: Bright-field microscopy of cell morphology; format: cell-based, Bacillus subtilis; conditions: B. subtilis 168, bright-field microscopy, Figure 5A

CN[C@H](CC(C)C)C(=O)N[C@H]1C(=O)N[C@@H](CC(N)=O)C(=O)N[C@H]2C(=O)N[C@H]3C(=O)N[C@H](C(=O)N[C@H](C(=O)O)c4cc(O)cc(O)c4-c4cc3ccc4O)[C@H](O)c3ccc(c(Cl)c3)Oc3cc2cc(c3O[C@@H]2O[C@H](CO)[C@@H](O)[C@H](O)[C@H]2O[C@H]2C[C@](C)(N)[C@H](O)[C@H](C)O2)Oc2ccc(cc2Cl)[C@H]1O [vancomycin]
MIC (M. tuberculosis H37Ra; H37Ra): 2 µg/mL (≈ 1.38 µM)

complestatin
bacteriostatic or lytic action (B. subtilis 168): bacteriostatic | growth morphology of treated cells (B. subtilis 168 cells): extended and twisted phenotype | MIC (M. tuberculosis H37Ra): >128 µg/mL

corbomycin
bacteriostatic or lytic action (B. subtilis 168): bacteriostatic | growth morphology of treated cells (B. subtilis 168 cells): extended and twisted phenotype
